The nature of series [1]: Drug metabolism in C57BL/6J mouse primary hepatocytes assessed as Cytochrome P450-mediated formation of 3-OHD3NVP at 10 uM incubated for 24 hrs by uHPLC-MS analysis. The series is classed as ADME, cell-based. The method in brief:
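Fresh hepatocytes from male C57BL/6J mice (8–13 weeks), adhered overnight, then 10 μM substrate or vehicle (0.1% DMSO) for 24 h. Medium extracted with acetonitrile (50% final), dried, reconstituted in methanol; uHPLC-Orbitrap targeted SIM plus PRM (monooxygenated metabolites) or high-resolution ions (O-glucuronides, 459.1510/462.1700 ±5 ppm); four experimental replicates.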

The test system of series [2] is Cytochrome P450. Briefly: Drug metabolism in human primary hepatocytes assessed as Cytochrome P450-mediated formation of 3-OHNVP at 10 uM incubated for 24 to 48 hrs by uHPLC-MS analysis. The series is classed as ADME, cell-based. The method in brief:
(§1)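 Cryoplateable pooled human hepatocytes (10 mixed-sex donors per pool, three lots), adhered overnight, then 10 μM substrate or vehicle (0.1% DMSO) for 24 or 48 h in InVitroGRO CP medium. Medium extracted with 50% acetonitrile, dried, reconstituted in methanol; uHPLC-Orbitrap MS/MS for monooxygenated metabolites, high-resolution MS for O-glucuronide.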

Series [3] is described as follows: Drug metabolism in human primary hepatocytes assessed as O-GlucNVP metabolite formation at 10 uM incubated for 24 hrs by uHPLC-MS analysis. The series is classed as ADME, cell-based, Hepatocyte. Put shortly: as §1
A further series addresses Cytochrome P450 3A5 (Homo sapiens, UniProt P20815). Briefly: Drug metabolism assessed as human CYP3A5-mediated formation of 12-OHNVP at 10 uM pre-incubated for 30 mins followed by addition of NADPH regenerating reagents by uHPLC-MS analysis. The series is classed as ADME. The note with it: recombinant enzyme. Put shortly:
(§2)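 Insect-cell microsomes with single cDNA-expressed human P450 (100 nM) in 0.1 M potassium phosphate; 10 μM substrate prewarmed 5 min at 37 °C with NADPH-regenerating system, reaction started by adding microsomes; 30 min at 37 °C, 0.1% DMSO. Stopped, dried, reconstituted in methanol; triple-quadrupole SRM (12-OH 283.1→223.0, 2-OH 283.1→160.9, 3-OH 283.1→241.9), peak height; three replicates, mean ± SD.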

The next series deals with T1, Cytochrome P450 1A1 (Homo sapiens, UniProt P04798).
T1 sequence (P04798 whole entry): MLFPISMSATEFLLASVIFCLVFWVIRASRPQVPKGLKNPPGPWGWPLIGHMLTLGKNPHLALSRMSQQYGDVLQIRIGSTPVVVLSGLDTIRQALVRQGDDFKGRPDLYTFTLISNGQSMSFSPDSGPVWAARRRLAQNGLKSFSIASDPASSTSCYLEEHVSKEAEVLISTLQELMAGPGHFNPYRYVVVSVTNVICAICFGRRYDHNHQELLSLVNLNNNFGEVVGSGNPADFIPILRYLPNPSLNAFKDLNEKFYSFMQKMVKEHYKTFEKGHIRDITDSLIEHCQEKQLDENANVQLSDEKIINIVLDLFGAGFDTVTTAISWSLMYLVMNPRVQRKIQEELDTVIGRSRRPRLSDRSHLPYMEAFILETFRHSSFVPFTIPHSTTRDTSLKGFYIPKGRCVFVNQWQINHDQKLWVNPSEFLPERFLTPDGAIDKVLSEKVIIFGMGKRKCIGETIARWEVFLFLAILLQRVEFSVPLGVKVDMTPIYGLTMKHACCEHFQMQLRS
Briefly: Drug metabolism assessed as human CYP1A1-mediated formation of 12-OHNVP at 10 uM pre-incubated for 30 mins followed by addition of NADPH regenerating reagents by uHPLC-MS analysis. As to conditions: recombinant enzyme. The series is classed as ADME. Put shortly:
as §2

The test system of series [4] is Cytochrome P450. Briefly: Drug metabolism in human liver microsomes assessed as Cytochrome P450-mediated formation of 12-OHNVP at 10 uM […] in presence of CYP2C19 inhibitor (+)-N-3-benzyl-nirvanol and NADPH regenerating reagents by uHPLC-MS analysis. The series is classed as ADME. In general terms: Liver microsomes are a subcellular fraction often used to study metabolism.

Series [5] has as its system Cytochrome P450. Briefly: Drug metabolism in human liver microsomes assessed as Cytochrome P450-mediated formation of 2-OHNVP formation at 5 to 400 uM in presence of NADPH regenerating reagents by uHPLC-MS/MS analysis. The series is classed as ADME. The method in brief: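 Pooled human liver microsomes (2.5 mg/mL) with NADPH-regenerating system, substrate 5–400 μM, 30 min at 37 °C, 0.1% DMSO (0.2% at 400 μM); 2- and 3-OH metabolites by uHPLC-MS/MS Orbitrap; three replicates, mean ± SD.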

In series [6] the test system is Hepatocyte. Briefly: Induction of change in Slc9a3r1 protein expression in C57BL/6J mouse primary hepatocytes at 400 uM incubated for 8 hrs by relative-quantitation label-free proteomics analysis relative to NVP. The series is classed as cell-based. Put shortly: (§3)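 Fresh primary hepatocytes from male C57BL/6J mice aged 8–13 weeks, adhered overnight, then given fresh medium containing compound (400 μM), NVP (400 μM) or vehicle (0.2% DMSO) for 8 h. Lysate reduced (DTT) and alkylated (iodoacetamide), acetone-precipitated and digested with trypsin. Label-free Top10 nanoLC-MS with precursor ion area quantitation; unpaired t test P values, Cohen's d effect size.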

Series [7] concerns Hepatocyte. Briefly: Induction of change in Acy3 protein expression in C57BL/6J mouse primary hepatocytes at 400 uM incubated for 8 hrs by relative-quantitation label-free proteomics analysis relative to NVP. The series is classed as cell-based. The method in brief:
as §3

Series [8] relates to Hepatocyte. Briefly: Induction of change in Mrpl1 protein expression in C57BL/6J mouse primary hepatocytes at 400 uM incubated for 8 hrs by relative-quantitation label-free proteomics analysis relative to NVP. The series is classed as cell-based. The method in brief:
as §3

Series [9] concerns Hepatocyte. Briefly: Induction of change in Acot13 protein expression in C57BL/6J mouse primary hepatocytes at 400 uM incubated for 8 hrs by relative-quantitation label-free proteomics analysis relative to NVP. The series is classed as cell-based. Put shortly: as §3
The test system of series [10] is Hepatocyte. Briefly: Induction of change in MRPL23 protein expression in human primary hepatocytes at 10 uM incubated for 48 hrs by relative-quantitation label-free proteomics analysis relative to NVP. The series is classed as cell-based. The method in brief: (§4)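 Cryoplateable pooled human hepatocytes (10 mixed-sex donors per pool; three pools), adhered overnight, then given fresh medium containing compound (10 μM), NVP (10 μM) or vehicle (0.1% DMSO) for 48 h. Lysate reduced (DTT) and alkylated (iodoacetamide), acetone-precipitated and digested with trypsin. Label-free Top10 nanoLC-MS with precursor ion area quantitation; unpaired t test P values, Cohen's d effect size.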

Series [11] relates to Hepatocyte. Briefly: Induction of change in CARS2 protein expression in human primary hepatocytes at 10 uM incubated for 48 hrs by relative-quantitation label-free proteomics analysis relative to NVP. The series is classed as cell-based. Put shortly:
as §4

Series [12] deals with Hepatocyte. Briefly: Induction of change in SHMT2 protein expression in human primary hepatocytes at 10 uM incubated for 48 hrs by relative-quantitation label-free proteomics analysis relative to NVP. The series is classed as cell-based. The method in brief:
as §4

Series [13] deals with Hepatocyte. Briefly: Induction of change in CYC1 protein expression in human primary hepatocytes at 10 uM incubated for 48 hrs by relative-quantitation label-free proteomics analysis relative to NVP. The series is classed as cell-based. The method in brief:
as §4

In series [14] the test system is Hepatocyte. Briefly: Induction of change in ACSF3 protein expression in human primary hepatocytes at 10 uM incubated for 48 hrs by relative-quantitation label-free proteomics analysis relative to NVP. The series is classed as cell-based. The method in brief: as §4
Series [15] concerns Hepatocyte. Briefly: Induction of change in MTX2 protein expression in human primary hepatocytes at 10 uM incubated for 48 hrs by relative-quantitation label-free proteomics analysis relative to NVP. The series is classed as cell-based. The method in brief: as §4
Series [16] deals with Hepatocyte. Briefly: Induction of change in PTP4A1 protein expression in human primary hepatocytes at 10 uM incubated for 48 hrs by relative-quantitation label-free proteomics analysis relative to NVP. The series is classed as cell-based. Put shortly:
as §4

From ChEMBL document CHEMBL4613248, “Twelfth-Position Deuteration of Nevirapine Reduces 12-Hydroxy-Nevirapine Formation and Nevirapine-Induced Hepatocyte Death” (J Med Chem, 2020) come the findings set out here.

Structures are written as SMILES.

Sequence of Cytochrome P450 3A5 (P20815 whole entry): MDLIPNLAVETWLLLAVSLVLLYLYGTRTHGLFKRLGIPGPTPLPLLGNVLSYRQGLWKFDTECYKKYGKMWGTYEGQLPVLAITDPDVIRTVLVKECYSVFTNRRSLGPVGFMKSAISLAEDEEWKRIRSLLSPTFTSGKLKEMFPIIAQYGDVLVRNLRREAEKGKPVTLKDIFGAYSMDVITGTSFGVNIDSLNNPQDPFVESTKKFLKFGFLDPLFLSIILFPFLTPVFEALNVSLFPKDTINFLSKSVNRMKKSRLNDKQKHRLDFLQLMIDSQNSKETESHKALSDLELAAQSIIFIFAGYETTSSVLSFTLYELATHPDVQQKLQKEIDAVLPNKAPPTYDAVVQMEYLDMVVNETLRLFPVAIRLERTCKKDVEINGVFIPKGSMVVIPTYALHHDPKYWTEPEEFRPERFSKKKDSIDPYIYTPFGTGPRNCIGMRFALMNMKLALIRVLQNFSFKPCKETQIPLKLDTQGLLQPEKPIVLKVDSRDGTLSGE

As for `[2H]C([2H])([2H])c1ccnc2c1NC(=O)c1cccnc1N2C1CC1`, the Drug metabolism result in series [1] was “Metabolite_Detected”; in the series on Cytochrome P450 [2], “Metabolite_Detected”; in series [3], “Metabolite_Detected”; at Cytochrome P450 3A5 it was “Metabolite_Notdetected”; on Cytochrome P450 1A1, “Metabolite_Detected”; in the series on Cytochrome P450 [4], “Metabolite_Detected”. In the series on Cytochrome P450 [5], the Drug metabolism result is on record as “Metabolite_Detected”. The “fold change (FC)” value was 2.5 in the series with Hepatocyte [6]; 1.6 in the series with Hepatocyte [7]; -1.87 with Hepatocyte [8]; -1.97 in the series on Hepatocyte [9]; 8.32 with Hepatocyte [10]; 1.85 in the series with Hepatocyte [11]. Further, the “fold change (FC)” value was -1.28 with Hepatocyte [12]; -1.4 in the series with Hepatocyte [13]; -1.63 in the series on Hepatocyte [14]; -1.67 with Hepatocyte [15]; -2.42 in the series on Hepatocyte [16].
